According to ChEMBL document CHEMBL4665790, “Photohormones Enable Optical Control of the Peroxisome Proliferator-Activated Receptor γ (PPARγ)” (J Med Chem, 2020):
Calls of active or inactive are those of the source. No cut-off for these calls is given here.

Assays:
[1] = target: T1, Peroxisome proliferator-activated receptor gamma (Homo sapiens, UniProt P37231); assay: Agonist activity at PPARgamma (unknown origin) expressed in HEK293T cells incubated for 14 to 16 hrs under irradiation by hybrid Gal4 reporter gene assay; type: cell-based
T1 sequence (P37231 whole entry): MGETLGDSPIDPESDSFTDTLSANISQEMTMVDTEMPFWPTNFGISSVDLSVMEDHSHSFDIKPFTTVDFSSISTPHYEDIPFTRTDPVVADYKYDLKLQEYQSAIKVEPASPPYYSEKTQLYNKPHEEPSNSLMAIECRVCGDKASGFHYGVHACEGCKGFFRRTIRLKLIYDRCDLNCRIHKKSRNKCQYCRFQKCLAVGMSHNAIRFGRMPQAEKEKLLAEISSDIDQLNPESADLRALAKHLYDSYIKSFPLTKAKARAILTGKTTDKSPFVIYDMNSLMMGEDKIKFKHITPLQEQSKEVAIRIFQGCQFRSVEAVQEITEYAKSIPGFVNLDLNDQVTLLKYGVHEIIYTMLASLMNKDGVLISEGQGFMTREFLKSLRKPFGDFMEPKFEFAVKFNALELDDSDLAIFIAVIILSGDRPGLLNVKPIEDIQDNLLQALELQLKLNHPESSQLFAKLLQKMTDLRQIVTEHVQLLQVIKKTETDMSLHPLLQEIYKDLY

[2] = target: T1, Peroxisome proliferator-activated receptor gamma; assay: Agonist activity at PPARy in human HepG2 cells transfected with human PPRE incubated for 14 to 16 hrs using pre-irradiated compound by firefly luciferase reporter gene assay; type: cell-based
How it was run: (§1)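 HepG2 cells on collagen-coated wells, transfected (Lipofectamine 3000) with PPRE1-pGL3 (human full-length PPRE driving firefly luciferase) plus pRL-SV40; endogenous PPARγ/RXR, no overexpression. Compound in Opti-MEM, 0.1% DMSO, 14–16 h; cis state held by 75 ms 370 nm pulses every 15 s. Firefly/Renilla normalised, fold activation over DMSO control; rosiglitazone reference.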

[3] = target: T2, Peroxisome proliferator-activated receptor gamma (Homo sapiens) (UniProt P37231); assay: Agonist activity at PPARy in human HepG2 cells transfected with human PPRE incubated for 14 to 16 hrs using pre-irradiated compound by firefly luciferase reporter gene assay relative to control; type: cell-based; conditions: filed as agonist, time hrs 14-16; how it was run: as §1
T2 sequence (whole entry): T1 sequence (P37231 whole entry)

[4] = target: T1, Peroxisome proliferator-activated receptor gamma; assay: (§2) Binding affinity to recombinant PPARy LBD (unknown origin) expressed in Escherichia coli BL21 DE3 using pre-irradiated compound by ITC assay
How it was run: (§3)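 ITC at 25 °C: 300 µM compound, pre-irradiated 5 min at 365 nm, titrated into 64 µM His-tag-cleaved PPARγ LBD (aa 234–505, E. coli BL21 DE3 with GroEL/ES, IMAC plus gel filtration) in 25 mM HEPES pH 7.5, 150 mM KF, 5 mM DTT, 10% glycerol, 1% DMSO. 31 injections (1.0 then 2.5 µL), 300 s apart, 75 rpm; buffer control.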

[5] = target: T3, Peroxisome proliferator-activated receptor delta (Homo sapiens) (UniProt Q03181); assay: Agonist activity at PPARdelta (unknown origin) expressed in HEK293T cells at 10 uM incubated for 14 to 16 hrs under irradiation by hybrid Gal4 reporter gene assay; type: cell-based; conditions: time hrs 14-16
T3 sequence (whole entry): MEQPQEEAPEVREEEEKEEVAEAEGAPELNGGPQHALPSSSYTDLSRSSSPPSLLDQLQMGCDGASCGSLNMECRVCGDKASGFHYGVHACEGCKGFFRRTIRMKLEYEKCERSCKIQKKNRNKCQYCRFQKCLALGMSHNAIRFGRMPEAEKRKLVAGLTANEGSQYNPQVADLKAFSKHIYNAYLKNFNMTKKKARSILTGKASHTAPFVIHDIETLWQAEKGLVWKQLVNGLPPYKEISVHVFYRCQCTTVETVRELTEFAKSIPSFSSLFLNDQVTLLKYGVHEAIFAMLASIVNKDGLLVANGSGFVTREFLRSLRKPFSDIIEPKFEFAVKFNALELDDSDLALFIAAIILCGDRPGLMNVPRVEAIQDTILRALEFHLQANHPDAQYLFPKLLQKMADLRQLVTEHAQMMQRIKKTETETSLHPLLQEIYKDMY
How it was run: (§4)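 HEK293T cells transfected (Lipofectamine LTX) with Gal4 fusion of human PPARα or PPARδ hinge region + LBD, pFR-Luc reporter and pRL-SV40; compound added in Opti-MEM with 0.1% DMSO 5 h post-transfection, 14–16 h incubation. Dual-Glo luciferase; firefly/Renilla ratio gives RLU, fold activation vs DMSO control. Duplicates, ≥2 independent repeats.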

[6] = target: T4, Peroxisome proliferator-activated receptor alpha (Homo sapiens) (UniProt Q07869); assay: Agonist activity at PPARalpha (unknown origin) expressed in HEK293T cells at 10 uM incubated for 14 to 16 hrs under irradiation by hybrid Gal4 reporter gene assay; type: cell-based; conditions: time hrs 14-16; how it was run: as §4
T4 sequence (whole entry): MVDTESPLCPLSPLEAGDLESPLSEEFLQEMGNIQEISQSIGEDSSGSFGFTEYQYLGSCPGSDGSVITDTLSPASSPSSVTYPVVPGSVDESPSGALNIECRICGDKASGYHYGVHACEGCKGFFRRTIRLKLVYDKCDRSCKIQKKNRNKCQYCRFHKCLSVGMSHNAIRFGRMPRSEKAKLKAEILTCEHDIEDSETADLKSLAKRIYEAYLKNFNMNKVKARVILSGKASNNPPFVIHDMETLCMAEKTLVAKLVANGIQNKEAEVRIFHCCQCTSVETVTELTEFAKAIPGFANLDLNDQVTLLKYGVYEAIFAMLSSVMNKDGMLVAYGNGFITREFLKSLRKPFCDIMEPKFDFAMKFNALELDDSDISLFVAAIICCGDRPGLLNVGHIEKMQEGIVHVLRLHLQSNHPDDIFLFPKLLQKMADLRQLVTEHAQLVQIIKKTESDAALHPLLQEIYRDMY

[7] = target: T2, Peroxisome proliferator-activated receptor gamma (Homo sapiens); assay: Agonist activity at PPARy in human HepG2 cells transfected with human PPRE at 10 uM incubated for 14 to 16 hrs using pre-irradiated compound by firefly luciferase reporter gene assay; type: cell-based; conditions: filed as agonist, time hrs 14-16; how it was run: as §1
[8] = target: T2, Peroxisome proliferator-activated receptor gamma (Homo sapiens); assay: as §2; how it was run: as §3
[9] = target: T2, Peroxisome proliferator-activated receptor gamma (Homo sapiens); assay: Agonist activity at PPARgamma (unknown origin) expressed in HEK293T cells at 10 uM incubated for 14 to 16 hrs under irradiation by hybrid Gal4 reporter gene assay; type: cell-based; conditions: time hrs 14-16
How it was run: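 Gal4 hybrid reporter: HEK293T cells transiently co-transfected with Gal4–human PPARγ hinge+LBD fusion, Gal4-responsive firefly luciferase reporter and Renilla normalisation plasmid. Compound added 5 h post-transfection in Opti-MEM, 0.1% DMSO final; 14–16 h incubation. Dual-Glo read-out, firefly/Renilla ratio, fold over DMSO control. Technical duplicates, at least two independent repeats.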

Structure (SMILES)	EC50 [1]	Activity [5]	other results
O=C1NC(=O)C(Cc2ccc(/N=N\c3ccc(C(F)(F)F)cc3)cc2)S1 (centres undefined)	6.5 µM	–	–
Cc1ccccc1-c1ccc(/N=N\c2ccc(CC3SC(=O)NC3=O)cc2)cc1 (centres undefined)	6.4 µM	–	EC50 [2]: 0.9 µM; fold change (FC) [3]: 2.4; Kd [4]: 9.3 µM
O=C(c1ccccc1)c1ccccc1N[C@@H](Cc1ccc(/N=N/c2ccccc2)cc1)C(=O)O	–	inactive	Activity [6]: inactive
O=C1NC(=O)C(Cc2ccc(/N=N\c3ccccc3)cc2)S1 (centres undefined)	6.3 µM	–	–
O=C1NC(=O)C(Cc2ccc(/N=N/c3ccc(Cl)cc3)cc2)S1 (centres undefined)	2.9 µM	–	–
Cc1ccccc1-c1ccc(/N=N/c2ccc(CC3SC(=O)NC3=O)cc2)cc1 (centres undefined)	2.8 µM	–	Activity [7]: Active; Activity [8]: inactive
O=C1NC(=S)NC(=O)C1=Cc1ccc(/N=N/c2ccccc2)cc1	–	inactive	Activity [9]: inactive; Activity [6]: inactive
O=C1NC(=O)C(Cc2ccc(/N=N/c3ccccc3)cc2)S1 (centres undefined)	2.2 µM	inactive	–
O=C1NC(=O)C(Cc2ccc(/N=N/c3ccc(C(F)(F)F)cc3)cc2)S1 (centres undefined)	2.2 µM	–	–
O=C1NC(=O)C(Cc2ccc(/N=N\c3ccc(Cl)cc3)cc2)S1 (centres undefined)	7 µM	–	–
